Experiment: Toxicity liver stage against HepG2, at 10uM
Type: cell-based
Parameters: test concentration 10 uM, cell line HepG2-A16-CD81EGFP
Settings: human, HepG2-A16-CD81EGFP cells; read-out: INHIBITION
How it was run: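 Uninfected HepG2-A16-CD81EGFP cells, 3 × 10^3 per well, 1536-well, plated on prespotted compound at 10 μM final, parasite-free screening media added to match infected plates; puromycin 10 μM positive, DMSO 0.5% negative; run in parallel with 48 h PbLuc assay at 37 °C, 5% CO2; viability by CellTiter-Glo luminescence, normalized to controls.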

Row | SMILES | cytotoxicity at 10 µM [%]
1 | COC(=O)c1cccc(C(=O)N(C)Cc2cccc(O)c2)c1 | 9.85
2 | CC(=O)N1C[C@@H](F)[C@@H](OCc2nc3cc(C)c(C)cc3[nH]2)C1 | 1.77
3 | COCCOc1ncccc1-c1noc([C@@H]2CCCN2C2CCC2)n1 | -7.68
4 | COc1ccc(CN2C[C@H](O)C[C@H]2c2nc(-c3ccccc3)no2)cc1 | 0.223
5 | CCn1cnc2c(cnn2-c2cccc(C)c2C)c1=O | -17.9
6 | Cc1ccc(CN2CCC3(CCCN3C(=O)C(C)C)CC2)o1 | -5.9
7 | CN(C)C(=O)N1CCC2(CC1)C(=O)N(CC1CCOC1)c1ccccc12 (configuration not stated) | 6.68
8 | CCOCc1nn(C)c2c1CN(C(=O)c1ccno1)CC2 | 8.61
9 | COCCNC(=O)Cn1c(-c2cccc(F)c2)nc(C)c(CCO)c1=O | -2.37
10 | CC(=O)Nc1nc(-c2ccc(C)c(C)c2)c[nH]1 | -19.3
11 | O=c1cc(-c2ccc(F)cc2)nc2n1CCCCC2 | -1.91
12 | O=C(c1cnc2ccc(Cl)cc2c1NCc1ccco1)N1CCCCC1 | 4.38
13 | Cn1ccc2c(C(=O)N3CCC(C(N)=O)CC3)cccc21 | 2.92
14 | Cc1cnc2n(c1=O)CC(C(=O)Nc1cccc3cccnc13)CS2 (configuration not stated) | -19.6
15 | CC(C)NC(=O)c1ccc2c(c1)nc1n2CCN(c2ccccc2)C1 | -3.99
16 | CC(=O)N1CCN(c2ccc3ccc(C(=O)NC4CCCC4)cn23)CC1 | 8.15
17 | CCn1nnc2c1C(COC)CN(C(=O)Cc1cccs1)C2 (configuration not stated) | -15.5
18 | Cc1noc([C@H]2CC[C@@H]3[C@@H](CCN3S(C)(=O)=O)O2)n1 | -19.3
19 | CC(C(=O)O)n1nc(C(F)(F)F)c(Cl)c1C1CC1 (configuration not stated) | 2.01
20 | CNc1nnc(CCn2nc(C)c(Br)c2C)s1 | 2.83
21 | COc1c(C2CC(=O)Nc3[nH]ncc32)cc2c(c1OC)OCO2 (configuration not stated) | 3.66
22 | FC(F)(F)c1cc(C2CCCN(c3ncccn3)C2)n2ccnc2n1 (configuration not stated) | 10.4
23 | CC1(C(=O)N2CCOCC2)CN(CC2CCOCC2)CCO1 (configuration not stated) | 4.14

Row | SMILES | cytotoxicity at 10 µM [%]
24 | c1cc(C2CN(C3CCCC3)C2)n[nH]1 | 4
25 | Cc1cc2ccncc2n1CC1(O)CCN(C(=O)c2ccncc2)CC1 | 7.53
26 | CN1C[C@@H](C(=O)NCC(F)(F)F)[C@@]2(CCc3ccccc3C(=O)N2)C1 | 6.22
27 | Cc1csc2c(C3CCCN(C(=O)Cn4cncn4)C3)nc(C)n12 (configuration not stated) | 5.27
28 | CCCn1nccc1-c1nccnc1CC1CCN(C(C)=O)C1 (configuration not stated) | 1.34
29 | CSCC[C@@H]1CN2CCC[C@H]2CN1Cc1coc2ccc(Cl)cc2c1=O | 0.11
30 | Cc1cnc(Nc2nccnc2C2CCN(C)CC2)s1 | 2.52
31 | Cn1cc(C2CCCN2C(=O)c2cnc(C3CC3)s2)cn1 (configuration not stated) | -2.05
32 | CC(C(=O)N1CCOCC1)S(=O)(=O)Cc1nc(C(C)(C)C)no1 (configuration not stated) | -3.82
33 | c1ccc(CCN2CCC(OCC3CCCCO3)CC2)nc1 (configuration not stated) | -4.9
34 | CN1CC(NC(=O)Nc2cnn(-c3ccccc3Cl)c2)CCC1=O (configuration not stated) | -1.54
35 | COC(=O)CNC(=O)CCc1cc(Br)cs1 | 0.624
36 | CCCC(=O)NC1CCCN(c2nc3ccccc3cc2CO)C1 (configuration not stated) | -44.5
37 | CN(CC(=O)N1CCCC(n2ccnc2)C1)c1cnccn1 (configuration not stated) | 1.41
38 | Cc1ccc(N2CCCN(C(=O)CCCn3ccnc3C)CC2)nn1 | -3.83
39 | CCn1cnnc1CNC(=O)N(C)Cc1ccccc1OC | -7.32
40 | O=C(NCC(=O)N1CCCC1Cc1cccc(F)c1)C1CCCC1 (configuration not stated) | -18
41 | Cn1cc(C(=O)NCCC(=O)N2CCCCC2)c(-c2cccnc2)n1 | -5.93
42 | CC(CS(C)(=O)=O)N(C(=O)Nc1ccc(F)cc1F)C1CC1 (configuration not stated) | 4.08
43 | CCC1CN(C(=O)Cc2coc(-c3ccccc3)n2)CCO1 (configuration not stated) | 3.06
44 | Cc1noc(C)c1CN1CCN(C(=O)C(C(C)C)n2cncn2)CC1 (configuration not stated) | 1.4
45 | COCC(NC(=O)c1cccnc1)c1cccc(C(F)(F)F)c1 (configuration not stated) | -12.9
46 | COC(=O)c1ccoc1CN(C)Cc1cc(OC)c(OC)cc1C | -1.06

Row | SMILES | cytotoxicity at 10 µM [%]
47 | CCOc1ncccc1NC(=O)c1ccc(C(C)=O)s1 | 2.99
48 | CCN(Cc1nc2c(cnn2C)c(=O)[nH]1)c1cccc(C)c1C | 1.66
49 | O=C(Nc1ccccc1OC1CCOC1)c1ccon1 (configuration not stated) | -0.238
50 | CCN1CCC(CNC(=O)c2cc(Cl)c[nH]2)CC1 | -9.4
51 | CC(O)CN1CCC(CN(C)CCC(=O)NC2CCCC2)CC1 (configuration not stated) | -0.663
52 | CC(=O)N(Cc1noc(C)n1)C1CCN(CC(=O)N(C)C2CC2)C1 (configuration not stated) | -4.69
53 | CC(C)c1nsc(N2CCOCC2)n1 | -11
54 | CCOCCN1CCN(c2ccc(CN(C)C)cn2)CC1 | -4.11
55 | Cc1cc(CN(C)C(=O)C2CC(c3cccc(F)c3)=NO2)no1 (configuration not stated) | 5.91
56 | CCC(CC)CS(=O)(=O)NC(=O)C1CCC1 | -6.8
57 | Cc1nn(C)c2ncc(CN3CCN(c4ncccn4)CC3)cc12 | -0.234
58 | Nc1nccnc1C(=O)N1CCN(CCOc2ccccc2)CC1 | 12.8
59 | Clc1ccccc1-c1nnc(CSCCN2CCOCC2)o1 | 0.728
60 | CC(C)NC(=O)CN(C1CC1)C(C)C1CC1 (configuration not stated) | -1.6
61 | COc1ccc(NC(=O)NCc2cccc(N(C)C)n2)c(Cl)c1 | 21.8
62 | CCC(C)NS(=O)(=O)Cc1cccc(NC(=O)c2cc[nH]c2C)c1 (configuration not stated) | 3.77
63 | Cc1noc(CNc2c(N3CCCC3)cccc2N2CCCC2)n1 | 0.184
64 | CCCNC(=O)c1ccc(-c2ccco2)[nH]c1=O | -5.68
65 | Cn1cc(CCCNC(=O)NC2CCN(c3ccccc3)C2=O)cn1 (configuration not stated) | 6.75
66 | O=C(Cc1cn2ccsc2n1)N(Cc1ccco1)CC1CCCO1 (configuration not stated) | 7.07
67 | COc1ccc(-c2nc(CNC(C)Cn3cccn3)cs2)cc1 (configuration not stated) | 4.27
68 | O=C(NCc1nc[nH]n1)c1cc(COc2cccc(F)c2)[nH]n1 | -4.99
69 | Cc1nc(C)c(-c2nnc(SCC(=O)O)n2C(C)c2ccccc2)o1 (configuration not stated) | 4.64

Row | SMILES | cytotoxicity at 10 µM [%]
70 | COc1ccccc1OC1CCN(C(=O)c2cnc(C)cc2C)CC1 | 4.36
71 | c1ccc(N2CCCC(c3nc(-c4cccnn4)no3)C2)nc1 (configuration not stated) | -3.42
72 | CC1(C)CN(C(=O)c2ccccc2-n2cncn2)CC1(C)O (configuration not stated) | -19.3
73 | Cc1nc(CCN)cc(N2CCC(O)(c3ccccc3)C2)n1 (configuration not stated) | 2.03
74 | CN1C(=O)C2(CCCN(C(=O)c3cccnc3O)C2)c2ccccc21 (configuration not stated) | -5.21
75 | CCCc1nncn1-c1cc(OC)ccc1OC | 7.93
76 | CN(C)C(C(=O)N1CCN(S(N)(=O)=O)CC1)c1ccccc1F (configuration not stated) | 0.199
77 | CN(C)CC1(O)CCCN(C(=O)c2ccccc2-n2cccn2)C1 (configuration not stated) | -20.6
78 | Cc1cc(C)n(CC2(CNC(=O)C(c3ccccc3C)N(C)C)CC2)n1 (configuration not stated) | 1.79
79 | O=C(CN1CCOC1=O)N1CCc2nnc(-c3ccccc3)n2CC1 | -16.2
80 | CCn1nc(NC(=O)Cn2ccc(C(C)=O)n2)c2ccccc21 | 12.8
81 | Cc1ccc(CN2CCC(n3cc(CN4CCC(O)CC4)nn3)CC2)s1 | -3.53
82 | CN1CC2(CCN(C(=O)c3ccc4nccnc4c3)CC2)CC1=O | -1.7
83 | CCc1ncc(C(=O)N2CCN(Cc3ncccc3C)CC2)cn1 | -4.68
84 | COc1cc(CN2CCN(CC3CC3)[C@@H]3CS(=O)(=O)C[C@@H]32)cc(OC)c1 | 1.41
85 | COc1nc2ccccc2cc1CN1CCC(CNS(C)(=O)=O)C1 (configuration not stated) | -2.7
86 | CS(=O)(=O)N(Cc1ccon1)c1ccc2c(c1)OCO2 | 1.06
87 | O=C1CCc2cc(S(=O)(=O)NCc3cc4n(n3)CCCNC4)ccc2N1 | -5.38
88 | Cc1cc(=O)n(CC(=O)Nc2cccc(Cl)c2)nc1C | -6.84
89 | CCC(NS(C)(=O)=O)c1ccccc1C (configuration not stated) | -43.2
90 | Cc1ccccc1CS(=O)(=O)NCCCN1CCCCC1 | 19.4
91 | Cc1nc(-c2ccccc2C)n(CC(=O)NC2CCCC2)n1 | 5.48
92 | COc1c(CNCc2ccc3c(c2)OCCO3)c(C(C)C)nn1C | -3.42

Row | SMILES | cytotoxicity at 10 µM [%]
93 | CCN(CC1CCOC1)C(=O)c1cc(F)ccc1N1CCN(C)CC1 (configuration not stated) | -7.68
94 | Cc1cccc(NS(=O)(=O)c2cc3c(c(C(=O)O)c2)OCCO3)c1 | -3.44
95 | CNc1nc(CNC(=O)Nc2cccc(CC(F)(F)F)c2)cs1 | -9.77
96 | O=C(CC1CCCO1)N1CCCN(c2cccnn2)CC1 (configuration not stated) | -7.72
97 | O=C(NCCn1ccnc1)N1CCCC1c1cccs1 (configuration not stated) | -7.51
98 | NC(=O)Cn1cc(NC(=O)N2CCN(c3ccc(F)cc3)CC2)cn1 | -12.9
99 | Cc1cc(CN2CCN(C(=O)NC(C)c3cccnc3)CC2)no1 (configuration not stated) | -11.8
100 | CCC(O)CN1CCN(C(=O)c2cccn2Cc2cccnc2)CC1 (configuration not stated) | -14.1
101 | O=C(NCCCn1nc2ccccn2c1=O)Nc1ccccc1Cl | -22.3
102 | COc1ccc(C(=O)N2CCCCC2c2nccs2)c(OC)c1 (configuration not stated) | -10.7
103 | CC(C)Oc1ncccc1CNC(=O)c1cnccn1 | -10.2
104 | Cn1cc(CN2CCc3c(COCC4CC4)cncc3C2)cn1 | -6.33
105 | Cn1cc(CN2CCc3onc(COc4cccnc4)c3C2)cn1 | 4.78
106 | CN1CC(=O)N(c2cnn(C)c2)CC12CCN(Cc1cccs1)C2 (configuration not stated) | 3.48
107 | Cc1ccccc1CN1CCC2(CC1)CN(S(=O)(=O)c1ccccc1)C2 | -2.78
108 | CC(C)N1CCO[C@H]2CN(C(=O)Cc3ccsc3)C[C@H]21 | 11.4
109 | O=C(NC[C@]12COC[C@H]1CN(Cc1nccs1)C2)c1ccsc1 | 4.09
110 | CC(C)N1CCC2(CC1)CC(NCc1ccccn1)c1ccccc1O2 (configuration not stated) | 0.806
111 | O=C(Nc1ccccc1)[C@H]1C[C@H]2CN(C(=O)Nc3ccccc3)C[C@@H]1O2 | 2.4
112 | CCc1nccc(CN2CCC(CNC(=O)C3CCC(C)CC3)C2)n1 (configuration not stated) | -4.51

— ChEMBL document CHEMBL4513216, “Probing the Open Global Health Chemical Diversity Library for Multistage-Active Starting Points for Next-Generation Antimalarials” (ACS Infect Dis, 2020)
